Results of several laboratories.
Protocols differ between the studies behind these lines.
Effect on: cell growth or viability

SMILES | cell line | test | conditions | measurement | value
CN1C(=O)c2ccccc2CCC(=O)c2ccccc21 | L6 | – | – | IC50 | > 380000 nM
O=c1ncccn1[C@@H]1O[C@H](CO)[C@@H](O)[C@H]1O | MEC1 | – | 48 h | IC20 | 75000 nM
Cc1cc2c(cc1N1C(=O)c3cccc4c(CCCO)ccc(c34)C1=O)n(C)c(=O)n2C (racemic) | MDA-MB-453 | resazurin | – | GI50 | > 10000 nM
N#Cc1ccc2c(c1)CCC(=O)c1ccccc1NC2=O | L6 | – | – | IC50 | 150000 nM
Nc1nc(Cl)nc2c1ncn2[C@H]1C[C@H](O)[C@@H](CO)O1 | GISTT1 | resazurin | 72 h | IC50 | > 1000 nM
O=C1CCc2c(O)cccc2C(=O)Nc2ccccc21 | L6 | – | – | IC50 | 210000 nM
CN(C)c1ccc(C(=C2C=CC(=[N+](C)C)C=C2)c2ccc(N(C)C)cc2)cc1 | GISTT1 | resazurin | 72 h | IC50 | 520 nM
O=C1Nc2ccccc2CCCc2ccccc21 | L6 | – | – | IC50 | 190000 nM
COc1cc2c(cc1OS(N)(=O)=O)CCN(Cc1cc(Cl)c(OC)c(OC)c1)C2 | CNSSF-539 | SRB | – | GI50 | 19 nM
CC(=O)Nc1cccc(-n2c(=O)n(C3CC3)c(=O)c3c(Nc4ccc(I)cc4F)n(C)c(=O)c(C)c32)c1 | SW1417 | resazurin | 780 pM, 72 h | viability | 99.6%
CC(=O)O[C@H]1C(=O)[C@@]2(C)[C@H]([C@H](OC(=O)c3ccccc3)[C@]3(O)C[C@H](OC(=O)[C@H](O)[C@@H](NC(=O)c4ccccc4)c4ccccc4)C(C)=C1C3(C)C)[C@]1(OC(C)=O)CO[C@@H]1C[C@@H]2O | GISTT1 | resazurin | 72 h | IC50 | 210 nM
CN(C)CCCn1c2c(c3ccncc3c1=O)C(=O)c1ccccc1-2 | CNSSF-539 | SRB | – | GI50 | 708 nM
COc1cc(CN2CCc3cc(O)ccc3C2)cc(OC)c1OC | CNSSF-539 | SRB | – | GI50 | 36 nM
